In publication PMC3090679 (Biochemistry, 2011):
Residue numbers refer to the chain shown, from its start. “Also recorded” adds a separate entry of the source. Read-outs that look alike come from different tables or passages of the source.

Assays:
RGS19 = biological target: T1, RGS19 (Homo sapiens, UniProt P49795); assay: FCPIA, RGS19/Gαo binding
T1 sequence (P49795 1-206 limits assumed): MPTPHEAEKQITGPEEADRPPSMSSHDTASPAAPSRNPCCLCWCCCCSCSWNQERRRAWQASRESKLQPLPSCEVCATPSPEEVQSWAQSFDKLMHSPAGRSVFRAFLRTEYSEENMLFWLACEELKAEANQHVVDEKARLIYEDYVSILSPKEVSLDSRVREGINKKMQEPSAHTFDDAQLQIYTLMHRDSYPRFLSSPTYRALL
Procedure, shortened: (§1)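 Constructs were RGS19 ΔC11 as an MBP/10×His fusion and the RGS7 homology domain as a GST fusion. Each was chemically biotinylated, immobilised on avidin microspheres and pretreated with test compound or vehicle for 15 min at room temperature. Beads were then mixed with AlexaFluor-532-Gαo plus GDP/AlF and binding was read by flow cytometry. IC50 is the mean±SEM of at least three independent experiments.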

Gαo [1] = biological target: T2, Gαo (Homo sapiens, UniProt P09471); assay: Single turnover GTPase assay, intrinsic Gαo rate; type: biochemical; settings: 100 μM
Procedure, shortened: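 N-terminally 6×His-tagged Gαo was purified to >90% homogeneity. Single-turnover hydrolysis of isotopically diluted γ[32P]GTP was measured. Results are expressed as the rate constant k (sec−1) of GTP hydrolysis.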

RGS8Cys− = biological target: T3, RGS8Cys− (Homo sapiens, UniProt P57771, C142S/C89S); assay: ESI-LC/MS protein adduct analysis, RGS8Cys−; settings: RGS8Cys− mutant
T3 sequence (P57771 74-189 isoform P57771-2 C107S/C160S): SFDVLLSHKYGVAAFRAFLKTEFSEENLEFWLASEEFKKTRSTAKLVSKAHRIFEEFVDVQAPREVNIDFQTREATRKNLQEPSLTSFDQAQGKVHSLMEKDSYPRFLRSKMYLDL

RGS8 [2] = biological target: T4, RGS8 (Homo sapiens, UniProt P57771); assay: FCPIA, RGS8/Gαo binding
T4 sequence (P57771 56-171 limits assumed): T3 sequence (P57771 74-189 isoform P57771-2 C107S/C160S) with S34C, S87C

107C RGS8 = biological target: T5, 107C RGS8 (Homo sapiens, UniProt P57771, C142S); assay: Gel filtration then FCPIA competition, 107C RGS8; type: binding; settings: 107C RGS8 after gel filtration
T5 sequence (P57771 74-189 isoform P57771-2 C160S): T3 sequence (P57771 74-189 isoform P57771-2 C107S/C160S) with S34C

RGS4 wild Type = biological target: T6, RGS4 wild Type (Homo sapiens, UniProt P49798); assay: FCPIA, RGS4/Gαo binding
T6 sequence (P49798 52-205 limits assumed): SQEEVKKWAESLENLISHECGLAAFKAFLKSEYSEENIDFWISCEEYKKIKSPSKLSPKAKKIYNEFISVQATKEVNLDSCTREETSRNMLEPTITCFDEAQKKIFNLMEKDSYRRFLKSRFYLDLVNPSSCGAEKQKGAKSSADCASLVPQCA

[3] = tested on: Gαo-dependent membrane translocation of GFP-RGS4 in HEK293T cells; assay: RGS4 membrane translocation in living cells; type: cell-based, human; settings: 100 μM
[4] = biological target: T7, RGS4-stimulated GTP hydrolysis by Gαo (Homo sapiens, UniProt P49798); assay: Single turnover GTPase assay, RGS4 GAP activity; type: biochemical
T7 sequence (P49798 52-205 limits assumed): T6 sequence (P49798 52-205 limits assumed)
Procedure, shortened: (§2)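 Single-turnover measurement of Gαo GTP hydrolysis, with or without RGS4 or RGS8, in the presence of test compound, following a previously published method. The RGS8 homology domain was an N-terminal 6×His construct from pQE-80 carrying native Cys107 and Cys160. All proteins were purified to >90% homogeneity, and Gαo activity was confirmed by [35S]GTPγS binding. Output is the GTP hydrolysis rate constant k (sec−1).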

RGS8cys− (C160S/C107S) = biological target: T8, RGS8cys− (C160S/C107S) (Homo sapiens, UniProt P57771, C142S/C89S); assay: FCPIA, RGS8cys−/Gαo binding
T8 sequence (P57771 56-171 C89S/C142S): T3 sequence (P57771 74-189 isoform P57771-2 C107S/C160S)
Procedure, shortened: (§3)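 RGS8 homology domain (N-terminal 6×His, pQE-80) with Cys→Ser site-directed mutations was chemically biotinylated on amines and loaded on avidin microspheres. Beads were treated with test compound or vehicle for 15 min at room temperature, then mixed with AlexaFluor-532-labelled Gαo plus GDP and aluminium fluoride. Binding was read by Luminex flow cytometry. Values are mean±SEM of three independent experiments.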

WT RGS8 [5] = biological target: T9, WT RGS8 (Homo sapiens, UniProt P57771); assay: Gel filtration then FCPIA competition, WT RGS8; type: binding
T9 sequence (P57771 56-171 limits assumed): T3 sequence (P57771 74-189 isoform P57771-2 C107S/C160S) with S34C, S87C

RGS8 [6] = biological target: T4, RGS8; assay: ThermoFluor thermal stability, RGS8; type: binding
160C RGS8 = biological target: T10, 160C RGS8 (Homo sapiens, UniProt P57771, C89S); assay: Gel filtration after compound treatment, 160C RGS8
T10 sequence (P57771 56-171 C89S): T3 sequence (P57771 74-189 isoform P57771-2 C107S/C160S) with S87C

papain = biological target: T11, papain (Carica papaya, UniProt P00784); assay: Papain activity assay; type: biochemical
T11 sequence (P00784 134-345): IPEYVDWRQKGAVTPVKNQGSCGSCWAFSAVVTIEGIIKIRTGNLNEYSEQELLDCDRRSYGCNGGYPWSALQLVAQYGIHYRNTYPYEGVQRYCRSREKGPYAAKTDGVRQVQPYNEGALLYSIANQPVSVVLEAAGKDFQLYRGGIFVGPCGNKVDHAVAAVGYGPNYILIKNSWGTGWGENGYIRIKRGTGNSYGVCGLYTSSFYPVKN
Procedure, shortened: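 FITC-casein was added to 250 nM final. Fluorescence (ex 485/em 520 nm) was read at intervals in the dark, and concentration dependence was taken at 5 min. Values are mean±SEM of three independent experiments.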

RGS4 = biological target: T12, RGS4 (Homo sapiens, UniProt P49798); assay: ThermoFluor thermal stability, RGS4; type: binding
T12 sequence (P49798 52-205 limits assumed): T6 sequence (P49798 52-205 limits assumed)

160C RGS8 (C107S) = biological target: T13, 160C RGS8 (C107S) (Homo sapiens, UniProt P57771, C89S); assay: FCPIA, 160C RGS8/Gαo binding
T13 sequence (P57771 56-171 C89S): T3 sequence (P57771 74-189 isoform P57771-2 C107S/C160S) with S87C
Procedure, shortened: as §3

Gαo [7] = biological target: T2, Gαo; assay: ThermoFluor thermal stability, Gαo; type: binding
[8] = biological target: T14, RGS8-stimulated GTP hydrolysis by Gαo (Homo sapiens, UniProt P57771); assay: Single turnover GTPase assay, RGS8 GAP activity; type: biochemical
T14 sequence (P57771 56-171 limits assumed): T3 sequence (P57771 74-189 isoform P57771-2 C107S/C160S) with S34C, S87C
Procedure, shortened: as §2

WT RGS8 [9] = biological target: T9, WT RGS8; assay: ESI-LC/MS protein adduct analysis, WT RGS8; settings: WT RGS8 2 μM
107C RGS8 (C160S) = biological target: T15, 107C RGS8 (C160S) (Homo sapiens, UniProt P57771, C142S); assay: FCPIA, 107C RGS8/Gαo binding
T15 sequence (P57771 74-189 isoform P57771-2 C160S): T3 sequence (P57771 74-189 isoform P57771-2 C107S/C160S) with S34C
Procedure, shortened: as §3

RGS7 = biological target: T16, RGS7 (Homo sapiens, UniProt P49802); assay: FCPIA, RGS7/Gαo binding
T16 sequence (P49802 333-448 limits assumed): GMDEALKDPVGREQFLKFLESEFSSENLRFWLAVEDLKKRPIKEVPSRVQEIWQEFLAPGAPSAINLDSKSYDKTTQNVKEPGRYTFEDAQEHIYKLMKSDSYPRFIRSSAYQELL
Procedure, shortened: as §1

RGS16 = biological target: T17, RGS16 (Homo sapiens, UniProt O15492); assay: FCPIA, RGS16/Gαo binding
T17 sequence (O15492 1-202): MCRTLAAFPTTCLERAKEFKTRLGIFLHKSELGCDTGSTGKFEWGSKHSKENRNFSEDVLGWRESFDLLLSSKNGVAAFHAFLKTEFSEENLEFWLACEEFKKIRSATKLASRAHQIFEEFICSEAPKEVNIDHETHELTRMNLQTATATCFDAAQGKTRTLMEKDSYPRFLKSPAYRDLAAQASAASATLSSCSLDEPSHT

Gαo [10] = biological target: Gαo (UniProt P59215); assay: flow cytometry protein interaction assay
[11] = 100 μM, FITC-casein proteolysis
[12] = read-out: irreversible inhibition of Gα binding after extensive washing
[13] = read-out: total amount of inhibition (without a wash step)
[14] = concentration dependence or concentration not stated

T2 sequence (P09471 whole entry): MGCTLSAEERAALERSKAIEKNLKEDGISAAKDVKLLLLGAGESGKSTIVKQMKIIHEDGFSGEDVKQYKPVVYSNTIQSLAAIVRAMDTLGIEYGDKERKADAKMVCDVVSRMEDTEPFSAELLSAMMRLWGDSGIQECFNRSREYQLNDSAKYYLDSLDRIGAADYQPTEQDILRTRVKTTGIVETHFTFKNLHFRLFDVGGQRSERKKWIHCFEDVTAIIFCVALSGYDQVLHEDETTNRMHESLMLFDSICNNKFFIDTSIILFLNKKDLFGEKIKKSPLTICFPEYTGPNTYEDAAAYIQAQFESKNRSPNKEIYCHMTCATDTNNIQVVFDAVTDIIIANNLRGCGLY
Sequence of Gαo (UniProt P59215) (P59215 whole entry): as the sequence (P09471 whole entry) above, with I93V, A104S, T292P, P294S, A306T counted along it

## Cc1ccc(-n2sc(=O)n(Cc3ccc(F)cc3)c2=O)cc1 [CCG-50014, 4-(4-fluorobenzyl)-2-p-tolyl-1,2,4-thiadiazolidine-3,5-dione]
RGS19
  inhibition of RGS19/Gαo binding (in words): fully inhibits
RGS19; RGS19
  Hill Slope: −0.61
Gαo [1]
  effect on intrinsic rate of GTP hydrolysis by Gαo: did not alter
RGS8Cys−
  adduct formation by LC-MS: No adducts are observed
RGS8 [2]; FCPIA
  inhibition of RGS8/Gαo binding (in words): fully inhibits
RGS8 [2]; FCPIA, RGS8
  Hill Slope: −0.99
RGS8 [2]; FCPIA, wildtype RGS8, Fig. 5
  Hill Coefficient: −0.79
RGS8 [2]; IC50 (μM), FCPIA, wildtype RGS8, Fig. 5, three experiments
  IC50: 6.1 µM
RGS8 [2]; RGS8 beads, 100 μM for 15 minutes, wash with 1 mM DTT
  reversibility of inhibition after washing with DTT: partially reversed
RGS8 [2]; RGS8 beads, 100 μM for 15 minutes, wash without DTT
  reversibility of inhibition after washing: irreversible inhibitor
RGS8 [2]; read-out: total amount of inhibition (without a wash step), WT RGS8, 20 μM
  inhibition at 20 µM: 64 ± 2%
107C RGS8
  competition for Gαo binding, treated versus vehicle-treated protein: no discernable difference
RGS4 wild Type; FCPIA IC50 values
  selectivity for RGS4 over RGS8 and RGS16: > 100 fold
RGS4 wild Type; FCPIA at pH 6.5 (control for papain assay)
  inhibitory activity against the RGS4-Gαo protein-protein interaction at pH 6.5: retains full inhibitory activity
RGS4 wild Type; FCPIA, RGS4 wild type
  Hill Slope: −1.53
RGS4 wild Type; RGS4 beads, 100 μM for 15 minutes, wash with 1 mM DTT
  reversibility of inhibition after washing with DTT: partially reversed
RGS4 wild Type; RGS4 beads, 100 μM for 15 minutes, wash without DTT
  reversibility of inhibition after washing: irreversible inhibitor
[3]
  effect on Gαo-dependent membrane localization of GFP-RGS4: reversed the membrane localization; also recorded: significant decrease
[4]
  effect on GTPase accelerating (GAP) activity of RGS4 on Gαo: concentration-dependently inhibits the GAP activity; also recorded: inhibited the GTPase accelerating activity
RGS8cys− (C160S/C107S)
  IC50: > 100 µM
WT RGS8 [5]
  residual inhibition after gel filtration: > 90%
RGS8 [6]
  effect on thermal stability of RGS8: thermally destabilizes
RGS8 [6]; listed as CCGA-50014
  effect on thermal stability of RGS8: concentration-dependently destabilized
160C RGS8
  state of the protein after compound treatment: formed aggregates; also recorded: completely (and visually) aggregates
papain; [11]
  effect on papain activity: no effect
RGS4
  effect on thermal stability of RGS4: concentration-dependently destabilized
160C RGS8 (C107S)
  IC50: 0.71 µM
160C RGS8 (C107S); 160C RGS8, 20 μM
  reversibility of inhibition after washing: completely irreversible
160C RGS8 (C107S); FCPIA, 160C RGS8, Fig. 5
  Hill Coefficient: −0.36
160C RGS8 (C107S); [12]
  inhibition at 20 µM: ~50%
160C RGS8 (C107S); [13]
  inhibition at 20 µM: 56 ± 1%
Gαo [7]
  effect on thermal stability of Gαo: no effect
[8]
  effect on GTPase accelerating (GAP) activity of RGS8 on Gαo: concentration-dependently inhibits the GAP activity; also recorded: inhibited the GTPase accelerating activity
WT RGS8 [9]
  adduct formation by LC-MS: covalent adduct
107C RGS8 (C160S)
  IC50: 46.5 µM
107C RGS8 (C160S); 107C RGS8, 20 μM
  reversibility of inhibition after washing: partially reversed
107C RGS8 (C160S); FCPIA, 107C RGS8, Fig. 5
  Hill Coefficient: −0.54
107C RGS8 (C160S); [12]
  inhibition at 20 µM: ~20%
107C RGS8 (C160S); [13]
  inhibition at 20 µM: 45 ± 2%
RGS7
  IC50: > 200 µM
RGS7; FCPIA
  inhibition of RGS7/Gαo binding (in words): did not have activity
RGS16
  inhibition of RGS16/Gαo binding (in words): fully inhibits
RGS16; RGS16
  Hill Slope: −1.33

## NC(=O)CI [iodoacetamide]
papain; [11]
  effect on papain activity: markedly inhibits
papain; [14]
  effect on papain activity: concentration-dependently inhibited
papain; concentration dependence or concentration not stated, listed as IA
  effect on papain activity: inhibited the proteolytic activity of papain in a concentration-dependent manner

## WT RGS8 treated with CCG-50014 (with its covalently attached CCG-50014), recovered from gel filtration (domain or fragment)
Gαo [10]
  fold less potent at competing for Gα binding than vehicle-treated RGS8: 14 fold

## CCN1C(=O)C=CC1=O [NEM, N-ethyl maleimide, reference compound]
RGS8 [2]; FCPIA
  inhibition of RGS8/Gαo binding (in words): no effect
papain; [14]
  effect on papain activity: no effect
